From PubChem BioAssay
An excerpt weighted towards active compounds, which were near 3.5% of everything screened.
PGC1a acetyl inh = modulators of PGC1a acetylation; U2OS PGC1a acetylation, AlphaScreen anti-acetyl-lysine; with virally co-expressed GCN5 acetyltransferase; inhibition, % at 15.6 µM; 350,000 tested, 0.17% active;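 active = every replicate shows inhibition of at least 40%; inconclusive = mean inhibition at least 40% but some replicate below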;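 note: 0% = neutral control wells and 100% = positive control wells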
FGF22 binding = FGF22 (human) thermal shift binding | activity (Tm shift, normalised), % at 9.99 µM | recombinant FGF22 thermal shift, SYPRO orange fluorescence; percent of sucrose octasulfate shift, DMSO zero | Q9HCT0 | 340,000 tested, 1.5% active;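 active = mean Tm shift, scaled 0 neutral to 100 positive control, at about 1.3% or above, every replicate too, limit read from the data; inconclusive = no clear call, values can overlap the other calls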
Target sequence (Q9HCT0 whole entry, looked up): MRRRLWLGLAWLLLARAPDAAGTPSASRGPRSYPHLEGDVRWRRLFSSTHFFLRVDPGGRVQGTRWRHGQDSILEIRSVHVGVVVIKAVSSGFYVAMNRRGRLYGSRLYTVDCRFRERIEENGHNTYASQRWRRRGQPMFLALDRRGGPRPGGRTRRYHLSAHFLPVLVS
HIV Env fusion = HIV envelope-mediated fusion inhibition. HeLa-JRFL Env/CEM21 cell fusion, luciferase. inhibition, % at 12.3 µM. 360,000 tested, 1.1% active. AID 651610;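 active = mean replicate inhibition score of at least 50 and every replicate individually at or above 50; inconclusive = only one of the two criteria met; inactive = mean below 50 and not all replicates reaching 50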;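 note: 0% = plate neutral controls and 100% = maraviroc near 300 nM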
ERAP1 HTS inh = ERAP1 (human) enzyme inhibition; recombinant ERAP1, Leu-AMC fluorescence, 60 min; inhibition, % at 10.7 µM; 340,000 tested, 0.15% active;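 active = mean replicate inhibition of at least 30%, or all replicates individually reaching that 30% level; inactive = mean below 30% and not every replicate reaching it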;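 note: 0% = neutral control wells and 100% = L-leucinethiol positive control wells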
Cneo AK release = causes C. neoformans cell lysis. adenylate kinase release luminescence, 4 h; normalised: neutral wells 0, clomiphene wells 100. lysis activity, % at 15 µM. 360,000 tested, 0.2% active;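 active = mean lysis activity across replicates of at least 80%, whatever share of replicates individually reach that level; inactive = mean lysis activity below 80%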
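Assay system: C. neoformans cells. Amount: yeast cell density of 5 × 10^6 cells/mL. Technique: AK luminescence. Buffer or medium: YPD. Times: static 4 h at 37 °C with compound, 1 h detection. Dosing: single-point compound dose. Read-out: lysis from increased AK signal.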
Ecoli rRNA inh = selective bacterial rRNA inhibition in E. coli; E. coli WT GFP vs humanized-ribosome RFP mutants, fluorescence, 24 h; stronger effect = lower value; DMSO median 0, no signal -100; GFP signal change (wild-type ribosome), % (concentration not given with the values); 350,000 tested, 1.6% active;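 active = significant combined selectivity score with lowered wild-type GFP, culture density cut under 30%, mutant RFP and density less affected; inactive = any of these conditions unmet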
HepG2 tox = cytotoxic compounds in HepG2 cells | 30 tested, under 10 active | activity change, negative = cytotoxicity, unspecified at 26 µM | HepG2 viability, ATP luminescence, 72 h | shares compounds with Ecoli rRNA inh;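 active = compounds whose fitted half-maximal signal-loss concentration is at most twice their highest valid dose; inconclusive = flat curve with 30 to 70% signal loss, or poor fit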
AID977621 = wild-type E. coli growth inhibition versus H69 humanized strain – H69 mutant RFP, wild-type GFP, cherry-pick, dose response. activity change, negative = inhibition at 50 µM. AID 977621. shares compounds with Ecoli rRNA inh. 1,900 tested, under 10 active. fluorescence, 24 h;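 active = Wild-type ribosome reporter drop at least double the humanized mutant ribosome reporter drop, growth loss under a set limit; inconclusive = no clear call, values can overlap the other calls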;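 note: wild-type GFP and H69 mutant RFP strains grown together 50/50 in each well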
AID977628 = growth of wild-type and h24-humanized E. coli strains – h24 mutant RFP vs wild-type GFP, cherry-pick, dose response; shares compounds with Ecoli rRNA inh; E. coli WT GFP strain growth, fluorescence, 24 h; activity change, negative = inhibition at 50 µM; 1,900 tested, under 10 active;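 active = compound lowering the normal-ribosome reporter at least twice as much as the humanized-ribosome reporter, growth loss under a set limit; inconclusive = no clear call, values can overlap the other calls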;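 note: wild-type GFP and h24 humanized RFP strains co-cultured 1 to 1 per well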
An asterisk follows results filed as active; ? = inconclusive; / = not tested or not shown; ! = not confirmed by another sample; [ ] = dose if it differs, or a comment.

SMILES | PGC1a acetyl inh | FGF22 binding | HIV Env fusion | ERAP1 HTS inh | Cneo AK release | Ecoli rRNA inh | AID977621 | AID977628 | others
COc1cccc(C(C)(O)c2nc(-c3cccc4cccnc34)cs2)c1 (stereo unspecified) | -16 | 0 | 10 | 7 | 3 | -41 | / | /
O=C(NN=C(c1ccccc1)c1ccccn1)c1ccccc1 | / | 0 | 53 | 1 | / | / | / | /
O=C(Cc1cccc2ccccc12)Nc1ccccc1C(=O)O | -1 | / | -237 | 2 | -3 | -35* | -12 | /
O=C(COc1ccc(Br)cc1Cl)NC(=S)Nc1ccccn1 | / | 0 | -372 | 4 | -5 | 0 | / | /
COc1cc(-c2cc3nc(NCCc4ccncc4)ccn3n2)cc(OC)c1OC | 0 | 0 | 15 | 3 | 1 | -18* | / | ?
CC1C=Cc2ccccc2N1C(=O)c1ccccc1 (stereo unspecified) | 0 | 0 | / | -5 | -2 | -32* | 2.5 | /
COc1ccc(OCC(O)CNS(=O)(=O)c2cccc(Cl)c2)cc1 (stereo unspecified) | -4 | 1 | 17 | -3 | -3 | -21* | -3.7 | -4.2
Cc1cccc(/C=N/n2c(-c3cc(-c4ccccc4)n[nH]3)n[nH]c2=S)c1 | / | 0 | -10 | 10 | / | 8 | / | /
Cc1nn(CC(=O)OCCOc2ccc(Br)cc2)c(C)c1[N+](=O)[O-] | 8 | 0 | 6 | -4 | / | -25* | -12 | ?
CCSc1nc2ccccc2c(=O)n1CCc1ccc(OC)c(OC)c1 | -26 | 0 | 14 | 2 | -3 | -33* | / | ?
Cc1cc(C)cc(NC(=O)c2cccc(NC(=O)c3ccco3)c2)c1 | -13 | 0 | -4 | -3 | -2 | -24* | -25 | /
CCOC(=O)c1ccc(NC(=O)c2ccc(NC(=O)c3ccccc3)cc2)cc1 | 2 | / | -5 | / | 1 | / | / | /
CCC[N+]1(CC#CC(O)(c2ccccc2)C2CCCCC2)CCCCC1 (stereo unspecified) | / | 0 | -27 | -6 | / | -36* | -4.8 | -11
O=C(NCc1cccnc1)C1CCN(S(=O)(=O)c2cc([N+](=O)[O-])ccc2Cl)CC1 | -12 | 0 | -14 | -3 | 3 | -3.1* | -8.1 | -13
O=C(COC(=O)Cc1ccc(S(=O)(=O)N2CCCCC2)s1)Nc1ccc2c(c1)OCO2 | 2 | / | 12 | / | 0 | / | / | /
CNC(=O)c1sc(-c2ccccn2)nc1C | 3 | 0 | -2 | -2 | / | -23* | -21 | -7.1
Cc1ccc(C2/C(=C(/O)c3ccc(Cl)cc3)C(=O)C(=O)N2CC2CCCO2)o1 (stereo unspecified) | 4 | / | / | / | 6 | / | / | /
Cc1ccc(S(=O)(=O)N(C)C[C@@H]2Oc3cc(Br)ccc3S(=O)(=O)N([C@H](C)CO)C[C@H]2C)cc1 | -43 | 0 | 22[16.7 µM] | -1 | 44 | -24 | / | /
NNC(=O)CSCc1nc(-c2ccccc2)cs1 | 3 | 0 | -1 | -1 | / | / | / | /
COc1ccc(CC(=O)NCc2csc(-c3cccs3)n2)cc1OC | / | 0 | -1 | -5 | / | -20* | -4.9 | /
CCCNc1ccc(C(=O)OCC)cc1[N+](=O)[O-] | -11 | 0 | 8 | -4 | 1 | -31* | -6.2 | -12
Cc1ccc(-c2c[n+](CC(=O)OCc3ccccc3)c3n2CCC3)cc1 | -5 | 0 | 16 | 0 | -2 | -14* | -20 | -8.4
C[C@H](CO)N1C[C@H](C)[C@H](CN(C)S(=O)(=O)c2ccccc2F)Oc2cc(-c3ccccc3)ccc2S1(=O)=O | -3 | 0 | 20[16.7 µM] | -3 | -5 | 2 | / | /
Fc1ccccc1C1CCN(Cc2nc(COc3ccccc3)no2)C1 (stereo unspecified) | -9 | 0 | 8 | 0 | 0 | -16* | -8.3 | -2
CCOC(=O)C(CC)Sc1cc(C)nc2ccc(OC)cc12 (stereo unspecified) | 9 | 0 | 12 | 1 | 1 | -30* | -12 | /
SMILES | PGC1a acetyl inh | FGF22 binding | HIV Env fusion | ERAP1 HTS inh | Cneo AK release | Ecoli rRNA inh | AID977621 | AID977628 | others
COC(=O)c1c(C)oc(C)c1S(=O)(=O)NC(c1ccccc1)c1ccccc1 | -14 | 0 | 68* | 4 | 7 | -35* | -21 | /
CCC(OC(=O)c1nsc(Cl)c1Cl)C(=O)NCCc1ccccc1 (stereo unspecified) | 9 | 0 | 3 | -4 | -1 | / | / | /
COC(=O)c1ccc(C(=O)Nc2ccc3nc(-c4ccncc4)[nH]c3c2)cc1 | / | 0 | 16 | 1 | 0 | -28* | -3.4 | -3.2
O=C1/C(=C/c2cccc([N+](=O)[O-])c2)CCc2ccccc21 | -10 | / | -15 | / | 2 | / | / | /
Cc1ccc(Cc2c(-c3ccc(C#N)cc3)nc3ccc(Br)cn23)cc1 | -8 | 0 | -113 | -3 | 2 | -28* | 9 | 2.9
Cc1noc(C)c1S(=O)(=O)N(C)C[C@@H]1Oc2c(NC(=O)C3CCCCC3)cccc2C(=O)N([C@@H](C)CO)C[C@@H]1C | 4 | -1 | / | 0 | -11 | 6 | / | /
CC(=O)N1[C@H](CO)[C@@H](c2ccc(-c3ccc(C#N)cc3)cc2)C12CN(C(=O)C1CC1)C2 | 11 | 0 | / | -3 | / | -5 | / | /
Cc1cccc(-c2noc(CCC(=O)NCc3ccco3)n2)c1 | 16 | 0 | / | 2 | 1 | / | / | /
COc1ccc(NC(=O)c2cccnc2SC)cc1S(=O)(=O)N1CCCCC1 | / | 0 | 15 | 1 | / | -25* | ? | /
O=S(=O)(NCc1ccccc1)c1cnc[nH]1 | -2 | / | / | / | 0 | / | / | /
O=C(NC(=S)NNC(=O)c1ccccc1O)c1cccc([N+](=O)[O-])c1 | / | 0 | 1 | -4 | 0 | -20 | / | /
COc1ccc(OC)c(NC(=O)c2c3c(nc4ccccc24)CCC3)c1 | -5 | 0 | / | -2 | 5 | -22* | / | ?
